Experimental data from ChEMBL document CHEMBL3407436, “Design and development of novel Mycobacterium tuberculosis L-alanine dehydrogenase inhibitors” (Eur J Med Chem, 2015).
Values after ≈ are worked out from the molar mass of the structure shown.

Legend:
[1] = system: Mycobacterium tuberculosis; test: Antimycobacterial activity against dormant Mycobacterium tuberculosis H37Rv model assessed as log reduction at 10 ug/ml incubated for 7 days measured after 28 days in presence of nutrient deprived condition; type: functional
Method in brief: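 H37Rv grown in 7H9/OADC, pelleted, washed twice and resuspended in PBS in sealed bottles, starved 6 weeks at 37°C. Treated at 10 µg/ml for 7 days. Suspensions diluted 10-fold to 10^-6 in 7H9/OADC and plated in triplicate; 37°C for 28 days without agitation. Wells with visible growth scored positive, MPN calculated statistically.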

[2] = system: Mycobacterium tuberculosis; test: Antimycobacterial activity against Mycobacterium tuberculosis H37Rv ATCC 27294 after 28 days by agar dilution method; type: functional; conditions: H37Rv ATCC 27294, 672 h
Method in brief: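 Two-fold serial dilutions incorporated into Middlebrook 7H11 agar with OADC, final 50 to 0.78 µg/mL. Inoculum from fresh 7H11 slants adjusted to 1 mg/mL wet weight in 0.05% Tween 80 saline, diluted 10^-2 (~10⁷ cfu/mL). 5 µL spotted per tube; 37 °C, read after 28 days. MIC = lowest concentration completely inhibiting growth; duplicates.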

[3] = Inhibition of Mycobacterium tuberculosis AlaDH using L-alanine as substrate after 20 mins by spectrophotometry
Method in brief: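 125 mM glycine-KOH buffer pH 10.2, 1 mM NAD⁺, 50 mM L-alanine, enzyme at a level set by range finding; 20 min at 37°C. NADH formation from oxidative deamination monitored continuously at 340 nm. Compounds tested at 25 to 0.5 µM; background measured without enzyme. IC₅₀ by software analysis.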

[4] = Cytotoxicity against mouse RAW264.7 cells at 50 uM after 48 hrs by MTT assay; type: cell-based; conditions: read-out: INH
Method in brief: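 RAW 264.7 cells grown in RPMI with 10% FBS plus penicillin/streptomycin to 80-90% confluency, seeded ~5,000 cells/well on poly-L-lysine plates, 24 h at 37°C, 5% CO₂. Compounds at 50 µM for 48 h; MTT (0.5 mg/ml) added for 3 h at 37°C; formazan read at 595 nm.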

[5] = system: Mycobacterium tuberculosis; test: Binding affinity to Mycobacterium tuberculosis AlaDH assessed as protein-ligand stabilization by measuring shift in melting temperature by differential scanning fluorimetry
Method in brief: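 Thermal shift assay on MTB L-AlaDH with Sypro Orange dye in a real-time PCR instrument. Samples equilibrated at 25°C for 3 min, then heated to 95°C in 0.1°C steps with fluorescence read at each step. Tm of protein-ligand complex compared with native protein Tm.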

| SMILES | FC [1] | MIC [2] [µM] | IC50 ([3]; read-out: IC50) [nM] | cytotoxicity at 48 h, 50 µM [4] [%] | IC50 [3] | ΔTm [5] [°C] |
| --- | --- | --- | --- | --- | --- | --- |
| NC(=O)c1c(NC(=O)c2ccc(Cl)cc2)sc2c1CCN(C(=O)c1ccccc1)C2 | 2 | 28.5 (≈ 12.5 µg/mL) | 1500 | 42.5 | – | – |
| N=C1S/C(=C\c2ccc(OCc3ccccc3)cc2)C(=O)N1c1ncc([N+](=O)[O-])s1 | – | – | 6770 | – | – | – |
| COc1ccc(NC(=O)N2CCc3c(sc(NC(=O)c4ccc([N+](=O)[O-])s4)c3C(N)=O)C2)cc1 | – | – | 8170 | – | – | – |
| CN1CCc2c(sc(NC(=O)c3ccc(Cl)cc3)c2C(N)=O)C1 | 2 | 8.95 (≈ 3.13 µg/mL) | 670 | 38.5 | – | – |
| N=C1S/C(=C\c2ccc(OCc3ccccc3)cc2)C(=O)N1c1ccccn1 | 2 | 8.06 (≈ 3.12 µg/mL) | 2120 | 37.2 | – | – |
| CC(C)(C)OC(=O)N1CCc2c(sc(NC(=O)c3ccc(Oc4ccccc4)cc3)c2C(N)=O)C1 | 2 | 6.33 (≈ 3.12 µg/mL) | 1120 | 26.9 | – | – |
| NC(=O)c1c(NC(=O)c2ccc(Oc3ccccc3)cc2)sc2c1CCN(C(=O)c1ccccc1)C2 | 2 | 3.47 (≈ 1.73 µg/mL) | 1110 | 4.71 | – | – |
| CN1CCc2c(sc(NC(=O)c3ccc(Oc4ccccc4)cc3)c2C(N)=O)C1 | 2 | 1.85 (≈ 0.754 µg/mL) | 730 | 58.9 | – | – |
| N=C1S/C(=C\c2ccc(OCc3ccccc3)cc2)C(=O)N1c1ccc(F)cc1 | 2 | 7.72 (≈ 3.12 µg/mL) | 8550 | 10.5 | – | – |
| NNC(=O)c1ccncc1 [ISONIAZID] | 1.2 | 0.72 (≈ 0.0987 µg/mL) | – | – | Not Active | – |
| N=C1S/C(=C\c2ccc(OCc3ccccc3)cc2)C(=O)N1c1ccccc1 | – | 16.2 (≈ 6.26 µg/mL) | 2270 | 37.9 | – | – |
| N#C/C(=C\c1cccs1)c1nc2cc([N+](=O)[O-])ccc2[nH]1 | – | – | 21300 | – | – | – |
| N=C1S/C(=C\c2ccc(OCc3ccccc3)cc2)C(=O)N1c1cccc([N+](=O)[O-])c1 | – | 14.5 (≈ 6.26 µg/mL) | 5560 | 52.9 | – | – |
| CC(=O)N1CCc2c(sc(NC(=O)c3ccc(Cl)cc3)c2C(N)=O)C1 | – | 4.13 (≈ 1.56 µg/mL) | 640 | 38.4 | – | 1.7 |
| Cc1cccc(N2C(=N)S/C(=C\c3ccc(OCc4ccccc4)cc3)C2=O)n1 | – | 1.94 (≈ 0.779 µg/mL) | 9440 | 25.1 | – | – |
| CC[C@@H](CO)NCCN[C@@H](CC)CO [ETHAMBUTOL] | – | 7.64 (≈ 1.56 µg/mL) | – | – | Not Active | – |
| CO[C@H]1/C=C/O[C@@]2(C)Oc3c(C)c(O)c4c(O)c(c(/C=N/N5CCN(C)CC5)c(O)c4c3C2=O)NC(=O)/C(C)=C\C=C\[C@H](C)[C@H](O)[C@@H](C)[C@@H](O)[C@@H](C)[C@H](OC(C)=O)[C@@H]1C [RIFAMPIN] | 2 | 0.15 (≈ 0.123 µg/mL) | – | – | Not Active | – |
| NC(=O)c1c(NC(=O)c2ccc(OCc3ccccc3)cc2)sc2c1CCN(C(=O)c1ccccc1)C2 | 2 | 12.9 (≈ 6.62 µg/mL) | 800 | 13.7 | – | – |
| CN1CCc2c(sc(NC(=O)c3ccc(OCc4ccccc4)cc3)c2C(N)=O)C1 | 2 | 15.3 (≈ 6.47 µg/mL) | 1220 | 37.6 | – | – |
| CC(=O)N1CCc2c(sc(NC(=O)c3ccc(OCc4ccccc4)cc3)c2C(N)=O)C1 | 2 | 1.56 (≈ 0.701 µg/mL) | 630 | 11.6 | – | – |

| SMILES | FC [1] | MIC [2] [µM] | IC50 ([3]; read-out: IC50) [nM] | cytotoxicity at 48 h, 50 µM [4] [%] | IC50 [3] | ΔTm [5] [°C] |
| --- | --- | --- | --- | --- | --- | --- |
| CC(C)(C)OC(=O)N1CCc2c(sc(NC(=O)c3ccc(OCc4ccccc4)cc3)c2C(N)=O)C1 | 2 | 1.53 (≈ 0.777 µg/mL) | 640 | 52.1 | – | – |
| N=C1S/C(=C\c2ccc(OCc3ccccc3)cc2)C(=O)N1c1ccc([N+](=O)[O-])cc1 | – | 7.23 (≈ 3.12 µg/mL) | 6160 | 17.3 | – | – |
| CC(C)(C)OC(=O)N1CCc2c(sc(NC(=O)c3ccc(Cl)cc3)c2C(N)=O)C1 | – | 1.79 (≈ 0.78 µg/mL) | 580 | 37.3 | – | 1.8 |
| Cc1ccc(C)c(N2C(=N)S/C(=C\c3ccc(OCc4ccccc4)cc3)C2=O)c1 | 2 | 15.1 (≈ 6.26 µg/mL) | 1340 | 45.8 | – | 4.6 |
| COc1c(N2C[C@@H]3CCCN[C@@H]3C2)c(F)cc2c(=O)c(C(=O)O)cn(C3CC3)c12 [MOXIFLOXACIN] | 2.5 | 1.24 (≈ 0.498 µg/mL) | – | – | Not Active | – |
| Cc1cccc(C)c1N1C(=N)S/C(=C\c2ccc(OCc3ccccc3)cc2)C1=O | 2 | 60.4 (≈ 25 µg/mL) | 1740 | 38.7 | – | 1.4 |
| N=C1S/C(=C\c2ccc(OCc3ccccc3)cc2)C(=O)N1c1ccccc1[N+](=O)[O-] | 2 | 58 (≈ 25 µg/mL) | 15000 | 24.4 | – | – |
| NC(=O)c1c(NC(=O)c2ccc(Oc3ccccc3)cc2)sc2c1CCN(Cc1ccccc1)C2 | 2 | 3.58 (≈ 1.73 µg/mL) | 780 | 23.6 | – | – |
| CC(=O)N1CCc2c(sc(NC(=O)C3CC3)c2C(N)=O)C1 | – | – | 20100 | – | – | – |
| CC(=O)N1CCc2c(sc(NC(=O)c3ccc(Oc4ccccc4)cc3)c2C(N)=O)C1 | – | 6.11 (≈ 2.66 µg/mL) | 660 | 32.9 | – | – |
| N=C1S/C(=C\c2ccc(OCc3ccccc3)cc2)C(=O)N1c1ccc(Cl)cc1 | – | 7.42 (≈ 3.12 µg/mL) | 7010 | 16.4 | – | – |
| Cc1c(Cl)cccc1N1C(=N)S/C(=C\c2ccc(OCc3ccccc3)cc2)C1=O | – | 14.4 (≈ 6.26 µg/mL) | 13000 | 59.7 | – | – |
| N=C1S/C(=C\c2ccc(OCc3ccccc3)cc2)C(=O)N1c1ncccn1 | – | 4.02 (≈ 1.56 µg/mL) | 7520 | 26.6 | – | – |
| N=C1S/C(=C\c2ccc(OCc3ccccc3)cc2)C(=O)N1c1ccc(Cl)cc1Cl | 2 | 13.8 (≈ 6.27 µg/mL) | 3490 | 13.8 | – | – |
| NC(=O)c1c(NC(=O)c2ccc(Cl)cc2)sc2c1CCN(Cc1ccccc1)C2 | 2 | 3.67 (≈ 1.56 µg/mL) | 1140 | 11.1 | – | – |
| NC(=O)c1c(NC(=O)c2ccc(OCc3ccccc3)cc2)sc2c1CCN(Cc1ccccc1)C2 | 2 | 12.6 (≈ 6.26 µg/mL) | 810 | 24 | – | – |
| CCc1nc(Nc2ccccc2)c2c3c(sc2n1)CCCC3 | – | – | 15100 | – | – | – |
| Cc1ccc(N2C(=N)S/C(=C\c3ccc(OCc4ccccc4)cc3)C2=O)c(C)c1 | – | 1.88 (≈ 0.779 µg/mL) | 6080 | 36.8 | – | – |
| N=C1S/C(=C\c2ccc(OCc3ccccc3)cc2)C(=O)N1c1ccc(Br)cc1 | – | 3.35 (≈ 1.56 µg/mL) | 22300 | 7.83 | – | – |
